Our source for the Ki and Activity values is ChEMBL document CHEMBL1157749, “Novel N2-substituted pyrazolo[3,4-d]pyrimidine adenosine A3 receptor antagonists: inhibition of A3-mediated human glioblastoma cell proliferation” (J Med Chem, 2010).

As usually defined, the Ki is the equilibrium dissociation constant of an inhibitor or competing ligand from its target.

Experiment [1] has as its target T1, Adenosine receptor A1 (Homo sapiens, UniProt P30542).
T1 sequence (P30542 whole entry): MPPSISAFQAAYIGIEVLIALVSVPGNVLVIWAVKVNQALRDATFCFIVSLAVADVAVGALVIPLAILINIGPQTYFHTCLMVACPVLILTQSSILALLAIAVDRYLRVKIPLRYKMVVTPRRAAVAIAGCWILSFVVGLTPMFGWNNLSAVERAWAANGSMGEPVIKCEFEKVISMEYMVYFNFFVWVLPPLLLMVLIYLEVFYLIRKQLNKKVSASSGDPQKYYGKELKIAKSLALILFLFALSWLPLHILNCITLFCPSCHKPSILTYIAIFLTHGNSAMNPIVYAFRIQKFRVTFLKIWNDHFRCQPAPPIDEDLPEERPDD
Put plainly: Inhibition of human adenosine A1 receptor. Put shortly:
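Displacement binding using membranes (30 μg protein) from CHO cells stably expressing human A1 receptor. […] Six compound concentrations were tested, in DMSO ≤2% final. Nonspecific binding was defined with 50 μM RPIA. IC50 was converted to Ki by Cheng-Prusoff; at least three determinations.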

Experiment [2] addresses T1, Adenosine receptor A1. Put plainly: Displacement of [3H]DPCPX from human adenosine A1 receptor expressed in CHO cells. The format is cell-based. For orientation: Loss of bound radioactivity is the signal in a displacement assay; it reports binding, not function.
Experiment [3] has as its target T2, Adenosine receptor A3 (Homo sapiens) (UniProt P0DMS8).
T2 sequence (whole entry): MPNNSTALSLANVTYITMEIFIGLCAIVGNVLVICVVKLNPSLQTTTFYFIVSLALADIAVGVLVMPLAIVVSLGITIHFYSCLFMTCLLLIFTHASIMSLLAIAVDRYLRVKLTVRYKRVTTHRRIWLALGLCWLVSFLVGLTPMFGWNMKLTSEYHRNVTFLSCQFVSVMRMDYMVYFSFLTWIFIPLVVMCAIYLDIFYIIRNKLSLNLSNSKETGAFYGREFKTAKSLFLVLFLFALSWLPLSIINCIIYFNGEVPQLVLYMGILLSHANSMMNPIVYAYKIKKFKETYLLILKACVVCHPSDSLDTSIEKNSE
Put plainly: Induction of adenosine A3 receptor-mediated ERK1/2 phosphorylation in human U87MG cells at 100 nM by ELISA. The format is cell-based. The following applies: U-87MG ATCC, TDE = time-dependent effect. In a few lines: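 Time course in U87MG cells given 100 nM Cl-IB-MECA for 5–120 min. Phospho-ERK1/2 is read by colorimetric cell-based ELISA after fixation, with crystal violet cell-number correction. Results are % of control cells, mean ± SEM, Student t test.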

`Cc1cn2c(NC(=O)c3ccccc3)nc(-c3ccccc3)nc2n1` came in with a Ki in experiment [1] of 350 nM.

In turn, `CNC(=O)OC[C@H]1O[C@@H](n2cnc3c(NCc4cccc(I)c4)nc(Cl)nc32)[C@H](O)[C@@H]1O` returned a Ki in experiment [2] of 120 nM. For the same compound, the Activity entry in experiment [3] is “tde”.
